ChEMBL document CHEMBL4038291, “Discovery of novel benzothienoazepine derivatives as potent inhibitors of respiratory syncytial virus” (Bioorg Med Chem Lett, 2017)
Activity calls are given as the source filed them. The calls are words filed in the database; no cut-off is given here.

How the values were obtained:
[1] = Inhibition of RSV A2 RNA-directed RNA polymerase L infected in human Hep2 cells assessed as reduction in virus-induced cytopathic effect measured after 5 days by resazurin dye based fluorescence assay; assay type: cell-based; settings: human respiratory syncytial virus, HEp-2, 120 h
Outline: (§1)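 Read-out is cytopathic effect of RSV infection in HEp-2 cells. IC50 is the concentration reducing CPE by 50%. Values averaged from 2 experiments.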

[2] = Inhibition of Respiratory syncytial virus B WST RNA-directed RNA polymerase L infected in human Hep2 cells assessed as reduction in virus-induced cytopathic effect measured after 6 days by resazurin dye based fluorescence assay; assay type: cell-based; settings: HEp-2, 144 h; outline: as §1
[3] = Cytotoxicity against human Hep2 cells; assay type: cell-based; settings: HEp-2 cells
[4] = system: Human respiratory syncytial virus A2; experiment: Antiviral activity against Respiratory syncytial virus A2 infected in human Hep2 cells at 0.001 to 3.125 ug/ml after 6 passages; assay type: functional, cell-based
[5] = system: Human respiratory syncytial virus A2; experiment: Inhibition of Respiratory syncytial virus A2 RNA-directed RNA polymerase L by luciferase reporter-based RSV minigenome assay
[6] = molecular target: T1, Protein M2-1 (Human respiratory syncytial virus A (strain A2)) (UniProt P04545); experiment: Inhibition of Respiratory syncytial virus A2 M2-1 by luciferase reporter-based RSV minigenome assay
T1 sequence (whole entry): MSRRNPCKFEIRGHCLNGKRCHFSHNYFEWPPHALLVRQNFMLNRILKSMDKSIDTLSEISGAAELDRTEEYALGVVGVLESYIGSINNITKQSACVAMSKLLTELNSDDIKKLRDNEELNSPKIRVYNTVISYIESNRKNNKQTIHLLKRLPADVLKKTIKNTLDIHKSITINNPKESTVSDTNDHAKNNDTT

[7] = system: Human respiratory syncytial virus A strain Long; experiment: Antiviral activity against human respiratory syncytial virus A strain long infected in cotton rat assessed as reduction in lung viral load administered intranasally pretreated for 4 hrs followed by viral infection measured after 4 days by plaque assay; assay type: functional
[8] = system: Human respiratory syncytial virus A strain Long; experiment: Antiviral activity against human respiratory syncytial virus A strain long infected in cotton rat assessed as reduction in NS1 expression administered intranasally pretreated for 4 hrs followed by viral infection measured after 4 days by RT-qPCR analysis; assay type: functional
[9] = molecular target: T2, Nucleoprotein (Human respiratory syncytial virus A (strain A2)) (UniProt P03418); experiment: (§2) Inhibition of Respiratory syncytial virus A2 protein N by luciferase reporter-based RSV minigenome assay
T2 sequence (whole entry): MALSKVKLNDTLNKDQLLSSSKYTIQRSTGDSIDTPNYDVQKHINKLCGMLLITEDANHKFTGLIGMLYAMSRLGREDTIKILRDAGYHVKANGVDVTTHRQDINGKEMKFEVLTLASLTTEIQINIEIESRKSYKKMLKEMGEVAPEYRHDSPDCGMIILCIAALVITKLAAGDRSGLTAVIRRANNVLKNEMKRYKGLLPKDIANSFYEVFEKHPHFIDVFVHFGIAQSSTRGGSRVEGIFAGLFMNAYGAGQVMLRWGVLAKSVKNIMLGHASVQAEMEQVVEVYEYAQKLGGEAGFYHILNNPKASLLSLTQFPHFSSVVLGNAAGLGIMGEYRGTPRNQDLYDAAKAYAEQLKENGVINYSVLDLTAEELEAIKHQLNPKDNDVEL

[10] = molecular target: T3, Nucleoprotein (Human respiratory syncytial virus A (strain A2), UniProt P03418); experiment: as §2
T3 sequence (P03418 whole entry): T2 sequence (whole entry)

[11] = molecular target: Phosphoprotein (Human respiratory syncytial virus A (strain A2)) (UniProt P03421); experiment: (§3) Inhibition of Respiratory syncytial virus A2 protein P by luciferase reporter-based RSV minigenome assay
Sequence of Phosphoprotein (Human respiratory syncytial virus A (strain A2)) (P03421 whole entry): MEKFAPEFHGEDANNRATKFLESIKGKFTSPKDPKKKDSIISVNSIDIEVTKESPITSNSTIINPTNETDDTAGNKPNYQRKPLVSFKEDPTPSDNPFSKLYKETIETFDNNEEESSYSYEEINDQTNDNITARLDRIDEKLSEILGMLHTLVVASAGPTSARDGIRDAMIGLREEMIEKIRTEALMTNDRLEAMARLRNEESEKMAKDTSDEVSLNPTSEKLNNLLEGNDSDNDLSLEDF

[12] = molecular target: Phosphoprotein (Human respiratory syncytial virus A (strain A2), UniProt P03421); experiment: as §3
Sequence of Phosphoprotein (P03421 whole entry): as above

[13] = Antiviral activity against human respiratory syncytial virus A strain long infected in cotton rat assessed as reduction in plaque forming units in lungs at 0.33 to 3.3 mg/ml administered intranasally pretreated for 4 hrs followed by viral infection measured after 4 days; assay type: functional

Compound | IC50 [1] [nM] | IC50 [2] [nM] | CC50 [3] [nM] | other results
Cc1cnc(N2CC3(CCOCC3)C2)c(C(=O)Nc2ccc(C(=O)N3CCc4cc(-c5cn6ccccc6n5)sc4-c4ccccc43)cc2)c1 | 1.8 | 14.4 | > 14600 | 
Cc1cccc2[nH]c(-c3cc4c(s3)-c3ccccc3N(C(=O)c3ccc(NC(=O)c5cccnc5N5CC6(CCOCC6)C5)cc3)CC4)nc12 | 0.6 | 52.9 | > 14600 | 
Cc1cnc(N2CC3(CCOCC3)C2)c(C(=O)Nc2ccc(C(=O)N3CCc4cc(-c5ncc(C)[nH]5)sc4-c4ccccc43)cc2)c1 | 0.7 | 3.3 | > 15500 | 
Cc1ccnc(N2CC3(CCOCC3)C2)c1C(=O)Nc1ccc(C(=O)N2CCc3cc(-c4nc5ccccc5[nH]4)sc3-c3ccccc32)cc1 |  | > 1470 |  | 
N#Cc1ccc2[nH]c(-c3cc4c(s3)-c3ccccc3N(C(=O)c3ccc(NC(=O)c5cccnc5N5CC6(CCOCC6)C5)cc3)CC4)nc2c1 | 0.5 | 162 | > 14400 | 
O=C(Nc1ccccc1)c1cc2c(s1)-c1ccccc1N(C(=O)c1ccc(NC(=O)c3cccnc3N3CC4(CCOCC4)C3)cc1)CC2 | 0.5 | 283 | > 14900 | 
COc1ccc(C(=O)Nc2ccc(C(=O)N3CCc4cc(-c5nc6ccccc6[nH]5)sc4-c4ccccc43)cc2)c(N2CC3(CCOCC3)C2)n1 | 0.5 | 37.8 | > 14300 | 
N#Cc1cccc2[nH]c(-c3cc4c(s3)-c3ccccc3N(C(=O)c3ccc(NC(=O)c5cccnc5N5CC6(CCOCC6)C5)cc3)CC4)nc12 | 0.6 | 69 | > 14400 | 
CC(C)c1cnc(N2CC3(CCOCC3)C2)c(C(=O)Nc2ccc(C(=O)N3CCc4cc(-c5nc6ccccc6[nH]5)sc4-c4ccccc43)cc2)c1 | 5.7 | > 1410 | > 14100 | 
O=C(Nc1ccc(C(=O)N2CCc3cc(-c4nc5ccccc5[nH]4)sc3-c3ccccc32)cc1)c1cccnc1N1CC2(CCOCC2)C1 | 0.8 | 59.8 | > 14900 | 
O=C(Nc1ccc(C(=O)N2CCc3cc(-c4nc5cc(Cl)ccc5[nH]4)sc3-c3ccccc32)cc1)c1cccnc1N1CC2(CCOCC2)C1 | 1.6 | 161 | > 14200 | 
Cc1cnc(N2CC3(CCOCC3)C2)c(C(=O)Nc2ccc(C(=O)N3CCc4cc(-c5nc6ccccc6[nH]5)sc4-c4ccccc43)cc2)c1 | 0.5 | 5.2 | > 14600 | 
O=C(Nc1ccc(C(=O)N2CCc3cc(-c4cc5ccccc5[nH]4)sc3-c3ccccc32)cc1)c1cccnc1N1CC2(CCOCC2)C1 | 1.5 | 1020 | > 15000 | 
O=C(Nc1ccc(C(=O)N2CCc3cc(-c4nc5ccccc5[nH]4)sc3-c3ccccc32)cc1)c1ccc(C(F)(F)F)nc1N1CC2(CCOCC2)C1 | 7.3 | > 1360 | > 13600 | 
Cc1cnc(N2CC3(CCOCC3)C2)c(C(=O)Nc2ccc(C(=O)N3CCc4cc(-c5nc(C)c(C)[nH]5)sc4-c4ccccc43)cc2)c1 | 1.6 | 6.2 | > 15100 | 
Cc1cnc(N2CC3(CCOCC3)C2)c(C(=O)Nc2ccc(C(=O)N3CCc4cc(-c5nc6cccc(F)c6[nH]5)sc4-c4ccccc43)cc2)c1 | 1.4 | 2.1 | > 14300 | Activity [4]: inactive; inhibition [5]: Dose-dependent effect; inhibition [6]: Dose-dependent effect; Activity [7]: Active; Activity [8]: Dose-dependent effect; inhibition [9]: Dose-dependent effect; IC50 [10]: 2 nM; inhibition [11]: Dose-dependent effect; IC50 [12]: 2 nM; Activity [13]: <2.3 log10PFU
Cc1cnc(N2CC3(CCOCC3)C2)c(C(=O)Nc2ccc(C(=O)N3CCc4cc(-c5cc6ccccn6n5)sc4-c4ccccc43)cc2)c1 | 0.7 | 8.1 | > 14600 | 
O=C(NC1CC1)c1cc2c(s1)-c1ccccc1N(C(=O)c1ccc(NC(=O)c3cccnc3N3CC4(CCOCC4)C3)cc1)CC2 | 2.2 | 286 | 6410 | 
O=C(Nc1ccc(C(=O)N2CCc3cc(-c4nc5cc(C(F)(F)F)ccc5[nH]4)sc3-c3ccccc32)cc1)c1cccnc1N1CC2(CCOCC2)C1 | 3.1 | > 1360 | > 13600 | 
CCc1cnc(N2CC3(CCOCC3)C2)c(C(=O)Nc2ccc(C(=O)N3CCc4cc(-c5nc6ccccc6[nH]5)sc4-c4ccccc43)cc2)c1 | 0.7 | 13.3 | > 14300 | 
O=C(Nc1ccc(C(=O)N2CCc3cc(-c4nc5cnccc5[nH]4)sc3-c3ccccc32)cc1)c1cccnc1N1CC2(CCOCC2)C1 | 7.6 | 844 | > 14900 | 
O=C(Nc1ccc(C(=O)N2CCc3cc(-c4nc5c(C(F)(F)F)cccc5[nH]4)sc3-c3ccccc32)cc1)c1cccnc1N1CC2(CCOCC2)C1 | 0.6 | 38.8 | > 13600 | 
Cc1ccc(C(=O)Nc2ccc(C(=O)N3CCc4cc(-c5nc6ccccc6[nH]5)sc4-c4ccccc43)cc2)c(N2CC3(CCOCC3)C2)n1 | 0.3 to 0.8 | 5.2 to 13.1 | > 14600 | 
O=C(Nc1ccc(C(=O)N2CCc3cc(-c4nc5ccccc5o4)sc3-c3ccccc32)cc1)c1cccnc1N1CC2(CCOCC2)C1 | 56 | > 1500 | > 14900 | 
O=C(Nc1ccc(C(=O)N2CCc3cc(-c4nc5c(Cl)cccc5[nH]4)sc3-c3ccccc32)cc1)c1cccnc1N1CC2(CCOCC2)C1 | 0.8 | 30.7 | > 14200 | 
O=C(Nc1ccc(C(=O)N2CCc3cc(-c4nc5cncnc5[nH]4)sc3-c3ccccc32)cc1)c1cccnc1N1CC2(CCOCC2)C1 | 13.1 | > 1500 | > 14900 | 
O=C(Nc1ccc(C(=O)N2CCc3cc(-c4nc5c(F)cccc5[nH]4)sc3-c3ccccc32)cc1)c1cccnc1N1CC2(CCOCC2)C1 | 1.6 | 90.9 | > 14600 | 
